Assay results from different studies.
Lines come from different studies, so protocols differ.
Target: Bone morphogenetic protein receptor type-1A (BMPR1A, Homo sapiens, UniProt P36894)

O=C(Nc1cnn(-c2csc(C(=O)NC3COC3)c2)c1)Nc1ccccc1Cl gave a remaining activity of 105% (enzyme activity; inhibitor; 5 µM).
The inhibition of CCOc1cc(-c2nncn2C)ccc1Nc1ncc2cc(C)nc(NCC(C)(C)C)c2n1 is reported as no more than 15% (cell-free assay; TR-FRET; 1 µM).
With Nc1cnc(N2CCc3cc(S(=O)(=O)Nc4c(F)cc(Cl)cc4F)cc(N4CCCC4=O)c32)nc1 the remaining binding was 91% (cell-free assay; competition with immobilised ligand; 1 µM).
CC(C)(C)c1nc(-c2cccc(NS(=O)(=O)c3c(F)cccc3F)c2F)c(-c2ccnc(N)n2)s1 gave a remaining activity of 48% (enzyme activity; inhibitor; radiometric; 1 µM).
With Nc1ncnc2occ(-c3ccc(NC(=O)Nc4cc(C(F)(F)F)ccc4F)cc3)c12 the remaining signal was 100% (cell-free assay; 20 µM).
Cc1noc([C@H]2C[C@@H](c3ccc(C(F)(F)F)cc3)CN(C(=O)N3CCS(=O)(=O)C3)C2)n1 has a remaining binding of 100% (binding; competition with immobilised ligand; 1 µM).
With Cc1ccc(C(=O)Nc2ccc(CN3CCN(C)CC3)c(C(F)(F)F)c2)cc1C#Cc1cnc2cccnn12 the remaining activity was 97% (enzyme activity; 23.5 nM).
For CC(C)(C)c1nc2c(s1)c1nc(N)ncc1c1ccc(NS(=O)(=O)c3c(F)cccc3F)c(F)c12, the remaining activity was 96% (enzyme activity; inhibitor; radiometric; 1 µM).
With Cc1sc(C(=O)NC2COC2)cc1-n1cc(NC(=O)Nc2c(F)cccc2Cl)cn1 the remaining activity was 92.5% (enzyme activity; inhibitor; 10 µM).
